APOBEC3A inh: inhibitors of human APOBEC3A DNA deaminase; 330,000 compounds, 0.41% hits; inhibition, % at 20 µM; recombinant A3A, FAM/TAMRA ssDNA deamination fluorescence; AID 493011;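 active = at least 40% inhibition at 20 µM here, with at most 30% in a related deaminase screen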;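 note: plate controls were A3A with DMSO for no effect and wells lacking A3A enzyme for full effect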
TbMetRS inhib: blocks T. brucei methionyl-tRNA synthetase activity; inhibition, % at 11.9 µM; 360,000 compounds, 0.4% hits; AID 624268; purified T. brucei MetRS, ATP depletion, Kinase-Glo luminescence;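 active = inhibition above a per-plate cutoff of the control wells' mean inhibition plus 3 SD, cut at about 5.5% in these data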;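 note: 0% = DMSO wells median and 100% = median of wells with control inhibitor compound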
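Material: parasite MetRS enzyme / Replication: singlicate, one well per compound / Signal: luminescence of leftover ATP / Schedule: 2 h aminoacylation at 25 °C after 15 min preincubation / Medium: HEPES-MgCl2-KCl buffer plus DTT, spermine, BSA, pyrophosphatase / Doses: 11.9 µM single point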
pCIP destab: p/CIP protein destabilization. Q05BA5. F442A p/CIP-EGFP cells, EGFP fluorescence, 16 h. decrease of EGFP signal, % at 10 µM. 290,000 compounds, 0.01% hits. AID 1984;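 active = EGFP signal decrease of at least 30% at 10 µM or well 3 SD below plate mean, unless failing retest; inactive = the rest, including hits failing retest or dose response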
A3G deaminase: blocks human APOBEC3G single-stranded DNA deamination. Q9HC16. recombinant A3G, ssDNA deamination FAM/TAMRA fluorescence. inhibition, % at 20 µM. 330,000 compounds, 0.28% hits;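 active = inhibition of at least 40% at 20 µM, with no more than 30% in the related APOBEC3A deaminase screen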;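 note: plate controls were DMSO wells with A3G for no effect and wells lacking A3G enzyme for full effect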
Target sequence (Q9HC16 whole entry, looked up): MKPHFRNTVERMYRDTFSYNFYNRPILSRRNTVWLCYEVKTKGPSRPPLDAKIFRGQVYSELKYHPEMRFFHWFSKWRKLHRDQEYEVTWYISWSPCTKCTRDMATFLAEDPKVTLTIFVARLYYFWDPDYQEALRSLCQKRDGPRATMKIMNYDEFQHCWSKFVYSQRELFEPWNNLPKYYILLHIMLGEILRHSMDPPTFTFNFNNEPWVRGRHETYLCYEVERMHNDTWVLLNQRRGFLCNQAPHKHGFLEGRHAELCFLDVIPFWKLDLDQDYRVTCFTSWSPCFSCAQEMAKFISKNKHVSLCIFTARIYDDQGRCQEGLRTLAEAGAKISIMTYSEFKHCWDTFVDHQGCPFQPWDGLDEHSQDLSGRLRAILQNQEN
PHOSPHO1 block: blocks human PHOSPHO1 phosphatase activity | Q8TCT1 | recombinant PHOSPHO1, absorbance phosphatase assay | inhibition, % at 13.3 µM | 290,000 compounds, 1.1% hits | AID 1565; in the data active = inhibition above about 60%
Target sequence (Q8TCT1 whole entry, looked up): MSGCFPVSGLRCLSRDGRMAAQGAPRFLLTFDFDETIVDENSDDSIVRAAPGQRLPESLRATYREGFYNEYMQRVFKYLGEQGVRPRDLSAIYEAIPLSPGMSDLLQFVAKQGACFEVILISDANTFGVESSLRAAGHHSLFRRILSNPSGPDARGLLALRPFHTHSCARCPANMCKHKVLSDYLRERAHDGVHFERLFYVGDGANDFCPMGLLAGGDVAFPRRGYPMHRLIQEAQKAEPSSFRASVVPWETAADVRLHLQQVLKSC
APOBEC3A confirm: confirmation of human APOBEC3A DNA deaminase inhibitors; 1,400 compounds, 63% hits; recombinant A3A, ssDNA deaminase UDG fluorescence assay; inhibition, % at 20 µM; shares compounds with APOBEC3A inh;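 active = inhibition reaching a set limit, 80% of the first screen's cutoff, at 20 µM in any replicate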;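 note: plate controls were DMSO wells with A3A for no effect and wells lacking A3A enzyme for full effect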
UDG ctr A3A: inhibits UDG, flagging false APOBEC3A inhibitors | shares compounds with APOBEC3A inh | UDG counterscreen, FAM/TAMRA uracil oligo fluorescence | 1,000 tested, under 10 active | inhibition, % at 20 µM; call rule not given here
Active calls of the source: *; / = no result shown. The list is not random: actives were taken first. Their share in the collection is about 1.8%.

SMILES	APOBEC3A inh	TbMetRS inhib	pCIP destab	A3G deaminase	PHOSPHO1 block	others
Cc1ccc(N2C(=O)NC(=O)/C(=C\c3cccn3C(C)(C)C)C2=O)cc1	2.6	-0.7	-7.8	-2.4	60.0*
Cc1noc(C)c1C(=O)N1CCC2(CC1)OCCO2	-3.4	0.1	-2.8	-5.3	7.0
COP(=S)(OC)SCN1C(=O)c2ccccc2C1=O	-3.5	-0.6	-9.7	11.6	77.0*
Oc1ccc(/C=N/NP(=S)(c2ccccc2)c2ccccc2)cc1	0.3	-0.1	-7.7	29.0	83.3*
O=c1cccc2n1C[C@@H]1C[C@@H]2CN(CC(O)c2ccc([N+](=O)[O-])cc2)C1 (some centres undefined)	4.4	-0.6	-1.4	-4.2	40.4
CCOC(=O)c1c(C)c(P(=S)(N2CCOCC2)N2CCOCC2)n(C)c1C	-3.3	-1.0	4.3	-3.0	61.0*
Cc1ccccc1C(=O)N1CC1C (centres undefined)	/	-0.1	/	/	/
CCS(=O)(=O)N1CCC(C(=O)N2CCC3(CC2)OCCO3)CC1	1.4	-0.7	0.8	2.1	14.3
CN(C)CC1CCCCC1OC(=O)Cc1ccc(Cl)c([N+](=O)[O-])c1 (centres undefined)	54.7*	-0.5	-3.6	14.7	2.2	APOBEC3A confirm=74.4*;UDG ctr A3A=1.2
O=c1c2ccc(Cl)cc2[nH]c(=S)n1-c1cccnc1	-2.6	-0.9	-4.9	-4.8	-101.1
CN1C(=O)NC(=O)/C(=C/c2ccc([N+](=O)[O-])o2)C1=O	66.3	/	-11.1	31.3	16.6
c1ccc(P(c2ccccc2)c2ccccn2)cc1	-4.0	-0.6	-13.3	-9.8	28.1
CC(C)C[C@@H]1COc2cccc(N3CCN(C)CC3)c2S(=O)(=O)N1	/	-0.2	/	/	/
C=CCn1c(O)c(/C(CC)=N/NC(=S)Nc2ccccc2)c(=O)[nH]c1=O	-4.0	-0.3	6.3	3.4	66.8*
CCCNS(=O)(=O)c1ccc(OCC(=O)N2CCN(Cc3ccccc3)CC2)cc1	-4.5	-0.3	-11.9	-6.1	-10.0
Cc1ccc(N2C(=O)NC(=O)/C(=C/c3ccoc3)C2=O)cc1	/	-0.1	-56.4	/	22.6
O=C(c1ccc(-c2ccccc2)c(F)c1)C1CCCN(CCO)C1 (centres undefined)	-0.7	0.1	-6.8	-6.1	60.1*
COC(=O)CSC1=NP(=S)(SCC(=O)OC)N2CCCC2=C1C#N (centres undefined)	-1.2	-0.3	-7.7	-2.6	67.4*
CCCCS(=O)(=O)N1CCN(C(=N)N[N+](=O)[O-])CC1	-1.9	0.1	-6.7	-3.9	-1.1
COc1ccc(-c2ccc3c(c2)CN(CC(C)C)Cc2cnnn2-3)cc1	/	-0.8	/	/	/
O=C(c1ccc2c3c(cccc13)CC2)C1CCCN(CC2CC2)C1 (centres undefined)	4.7	0.1	-14.0	-5.1	60.1*
O=C1NC(=S)NC(=O)C12C(c1ccc(F)cc1)NC(=S)NC2c1ccc(F)cc1 (centres undefined)	-2.3	-0.5	9.9	-6.2	95.4*
CCCCNS(=O)(=O)c1ccc(OCC(=O)N2CCN(Cc3ccc4c(c3)OCO4)CC2)cc1	0.9	-0.3	-37.9	-3.5	61.0*
O=C(COc1ccc(S(=O)(=O)N2CCOCC2)cc1)N1CCN(Cc2ccc3c(c2)OCO3)CC1	-4.0	0.4	-3.7	-6.4	4.6
CC(C)c1onc(C(=O)N2CCC3(CC2)OCCO3)c1[N+](=O)[O-]	3.1	-0.5	-3.2	0.5	63.6*
SMILES	APOBEC3A inh	TbMetRS inhib	pCIP destab	A3G deaminase	PHOSPHO1 block	others
O=C1NC(=O)C(CCc2ccncc2)(CCc2ccncc2)C(=O)N1CCc1ccc(F)cc1	1.4	-0.4	-6.0	-5.1	-3.9
c1coc(CN2Cc3ccccc3-n3nncc3C2)c1	/	-2.1	/	/	/
COc1ccc(C(=O)CC(c2ccc(OC)c(OC)c2)c2c(O)c3ccccc3oc2=O)cc1OC (centres undefined)	/	-0.3	/	/	/
S=C=Nc1ccccn1	1.1	-0.4	3.6	-11.5	61.2*
Cc1ccc(N2CCNCC2C)cc1 (centres undefined)	/	-0.3	/	/	/
CCCNC(=O)N1CCC2(CC1)OCCO2	-3.8	-1.4	-11.3	-6.2	61.5*
C[N+]1(C)CCN(c2ccccc2)CC1	73.0*	-0.6	-5.2	27.2	18.2	APOBEC3A confirm=77.7*;UDG ctr A3A=0.0
CC1=NN(c2ccccc2)C(=O)/C1=C/c1c(O)[nH]c(=S)[nH]c1=O	-7.9	0.0	-13.7	2.2	86.0*
O=C1NC(=O)N(c2ccccc2)C(=O)/C1=C\c1ccc([N+](=O)[O-])o1	87.7	/	-10.1	82.5	62.3*
C=CCNC(=S)N1Cc2ccccc2-n2nncc2C1	/	-0.4	/	/	/
O=C1NC(=O)C(CCc2ccncc2)(CCc2ccncc2)C(=O)N1CCc1ccccc1	0.2	-0.3	13.6	-6.3	62.8*
C=C1C(=O)OC2CCN3CC=C(COC(=O)C(C)(O)C4(CO4)C1C)C23 (centres undefined)	/	-0.6	/	/	/
FC(F)(F)c1ccc2c(c1)N(CCCN1CCN(CCCl)CC1)c1ccccc1S2	-2.4	-1.4	-8.4	-3.1	63.9*
CC(C)(C)NS(=O)(=O)c1ccc(OCC(=O)N2CCN(Cc3ccccc3)CC2)cc1	5.2	-1.1	-10.5	-2.7	60.1*
CCOC(=O)C1(CCOc2ccccc2)CCN(Cc2ccc(C)s2)CC1	3.4	-0.8	0.3	3.9	49.8
O=c1[nH]c(=S)[nH]c(O)c1N=Nc1cccc(S(=O)(=O)N2CCOCC2)c1	3.6	-0.3	-6.6	-2.5	-22.6
CC1CCCC(C2(O)C(=O)Nc3ccccc32)C1=O (centres undefined)	67.7*	-0.6	-4.5	9.7	34.5	APOBEC3A confirm=73.8*;UDG ctr A3A=-2.5
Cc1cc(O)c(CN2CCN(c3ccccc3)CC2)cc1C	4.4	-1.2	-4.7	5.8	18.0
C/C(O)=C(\C#N)C(=O)Nc1cc(Br)ccc1Br	1.9	-0.9	/	2.7	/
COC(=O)C1=C(c2ccc(F)cc2OCc2ccccc2)C[C@@H]2CC[C@H]1N2C(=O)NCc1cc(C)oc1C(F)(F)F	4.5	-0.4	/	-1.2	/
O=c1[nH]c(O)c(N=Nc2cccc(S(=O)(=O)N3CCOCC3)c2)c(=O)[nH]1	-0.5	-0.4	-6.7	-4.8	60.0*
CC1=NN(c2ccccc2)C(=O)/C1=C/c1c(O)[nH]c(=O)[nH]c1=O	-3.4	-0.7	7.3	-3.7	32.0
CCOC(=O)C1CCN(/C=C2\C(=O)NC(=S)N(CC)C2=O)CC1	-0.1	-0.4	25.0	-4.0	61.8*
CCOP(=O)(OCC)C1(O)C(=O)Nc2ccccc21 (centres undefined)	3.0	-0.1	-2.8	-3.6	-4.6
Cc1ccc(N2C(=O)NC(=O)C3(Cc4ccccc4N4CCN(c5ccccc5)CC43)C2=O)cc1 (centres undefined)	-0.8	-0.1	2.8	6.1	72.5*
